From PMC10829792 (Cell Reports Medicine, 2024) come the findings set out here.

One series deals with γH2AX in HeLa cells. Briefly: γH2AX foci assay, immunofluorescence. Format: cell-based, human. The conditions noted are these: 24 h, γPNA2-NLS 8 μM, bleomycin 50 and 150 μM. The method in brief: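 HeLa cells were seeded at 100,000/well and exposed for 24 h to test compound (8 μM) or bleomycin (50 and 150 μM). Nuclei were stained with NucBlue (25 min, 37°C). Cells were fixed in 4% PFA (10 min, RT), permeabilised with 0.1% Triton X in PBS, and stained with PE-conjugated anti-γH2AX (2 h, 37°C). Read-out was fluorescence microscopy.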

Series [1] relates to DLBCL patient-derived xenograft (PDX) mice. Briefly: Tumor growth in DLBCL PDX mice. Type of series: in vivo, mouse. To be noted: γPNA2-NLS 5 mg/kg, romidepsin 1 mg/kg i.p., n = 5 per group. The method in brief: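 DLBCL PDX fragments were serially implanted, reharvested at ~1500 mm³, and grouped at 100–150 mm³. Dosing followed the U2932 xenograft regimen: romidepsin 1 mg/kg i.p. days 0 and 6; test compound 5 mg/kg days 1, 4, 7 and 10. Body weight and tumour volume were recorded daily. Endpoint was tumour volume 1800–2000 mm³.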

The next series deals with U2932 xenograft mice. The series is described as follows: Tumor growth and survival study in U2932 xenograft mice. Format: in vivo, mouse. The conditions noted are these: romidepsin 1 mg/kg i.p. on days 0 and 6, n = 8. The method in brief: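 Mice bearing U2932 tumours of 100–150 mm³ were randomised. Romidepsin 1 mg/kg i.p. on days 0 and 6, and test compound 5 mg/kg on days 1, 4, 7 and 10, alone or combined. Vehicle group included.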

The test system of another series is Raji cells. Briefly: Cell viability, trypan blue assay. Type of series: cell-based, human. The conditions noted are these: romidepsin with or without γPNA2-NLS, mean, n = 3.
The test system of the next series is U2932 cells. Briefly: Cell viability, trypan blue assay. Type of series: cell-based, human. The conditions noted are these: U2932 cells treated with only romidepsin (10 nM) or γPNA2-NLS (8 μM).
For the next series, the system named is DLBCL PDX tumors. Briefly: Histology and immunohistochemistry. Format: in vivo, mouse. The conditions noted are these: romidepsin study, n = 2 mice per group, n > 4 images. The method in brief:
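DLBCL PDX mice grouped at tumour volume 100–150 mm³. Romidepsin 1 mg/kg i.p. on days 0 and 6; test compound 5 mg/kg on days 1, 4, 7 and 10. Mice euthanized at 1800–2000 mm³.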

bleomycin: the γH2AX immunofluorescence staining result in the series on γH2AX in HeLa cells is “increased γH2AX-positive nuclei”.
Take `C/C=C1\NC(=O)[C@H]2CSSCC/C=C/[C@H](CC(=O)N[C@H](C(C)C)C(=O)N2)OC(=O)[C@H](C(C)C)NC1=O` [romidepsin]: the “lower tumor volumes / decrease on day 35” value in series [1] was 1.3 fold. In the series with U2932 xenograft mice, the “reduction of tumor growth” value is on record as 2 fold. The “reduction in viability, day 4” value in the series with Raji cells stood at 58%. Also, the “viability, day 4, single treatments” value with U2932 cells is on record as 50 % viability. Further, the “caspase-3 activation, fold increase” value with DLBCL PDX tumors was ~5 fold.
